# Data published in ChEMBL document CHEMBL4371099, “Bifunctional Duocarmycin Analogues as Inhibitors of Protein Tyrosine Kinases” (J Nat Prod, 2019).
# Active and inactive are the calls of the source. The calls are words filed in the database; no cut-off is given here.
# Legend:
# A549 [1] = experiment: Cell cycle arrest in human A549 cells assessed as accumulation at sub-G1 phase after 24 hrs by propidium iodide staining based FACS analysis; assay type: functional
# Method in brief: (§1)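 Cells (1 × 10^6) seeded, incubated overnight, then exposed 24 h at 37 °C and 5% CO2 to increasing concentrations of compound (100 nM axitinib as VEGFR-2 control). Fixed in cold 70% ethanol, stained with propidium iodide for 30 min. DNA content read by flow cytometry, 10,000 gated events per sample. Sub-G1 fraction taken as apoptosis. Three independent experiments.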
# [2] = target: T1, Mast/stem cell growth factor receptor Kit (Homo sapiens, UniProt P10721); experiment: Inhibition of recombinant human N-terminal GST/His6-tagged c-KIT (T544 to V976 residues) expressed in sf9 cells assessed as equivalents of test compound required to show 50% inhibition using Poly(Glu,Tyr) 4:1 as substrate after 60 mins in presence of [gamma33P]-ATP by scintillation counting method
# Method in brief: (§2)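 Radiometric 33PanQinase assay using recombinant human kinases from Sf9 or E. coli, purified by affinity chromatography. ATP at the apparent Km, plus [γ-33P]-ATP. Compound tested at 1−10 000 nM, 1% DMSO. Incubated 60 min at 30 °C, stopped with 2% H3PO4, 33Pi incorporation counted by scintillation.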
# [3] = Selectivity index, ratio of IC50 for human PBMC to IC50 for human MIAPaCa2 cells; assay type: toxicity; details: PBMC versus MIAPaCa2 cells, read-out: Ratio IC50
# Method in brief: (§3)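 Selectivity index calculated as MTT IC50 in PBMC divided by MTT IC50 in the cancer line. Both values come from the 24 h MTT viability assay.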
# [4] = target: T2, Vascular endothelial growth factor receptor 2 (Homo sapiens, UniProt P35968); experiment: Inhibition of recombinant human N-terminal GST-tagged VEGFR2 (D807 to V1356 residues) expressed in sf9 cells using Poly(Glu,Tyr) 4:1 as substrate after 60 mins in presence of [gamma33P]-ATP by scintillation counting method; method in brief: as §2
# A549 [5] = experiment: Cytotoxicity against human A549 cells assessed as reduction in cell viability after 24 hrs by MTT assay; assay type: functional, cell-based; details: A549, 24 h
# Method in brief: (§4)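 Cancer lines or PBMC from healthy human donors seeded in 96-well plates. Exposed to various compound concentrations for 24 h at 37 °C, 5% CO2. MTT solution (5 mg/mL) then added and incubated 2 h more. IC50 obtained by nonlinear regression. Mean ± SD of three independent experiments.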
# [6] = target: T3, Vascular endothelial growth factor receptor 3 (Homo sapiens, UniProt P35916); experiment: Inhibition of recombinant human N-terminal GST/His6-tagged VEGFR3 (N799 to R1298 residues) expressed in sf9 cells using Poly(Glu,Tyr) 4:1 as substrate after 60 mins in presence of [gamma33P]-ATP by scintillation counting method; method in brief: as §2
# [7] = Selectivity index, ratio of IC50 for human PBMC to IC50 for human CCRF-CEM cells; assay type: toxicity; details: PBMC versus CCRF-CEM cells, read-out: Ratio IC50; method in brief: as §3
# [8] = Selectivity index, ratio of IC50 for human PBMC to IC50 for human CEM/ADR5000 cells; assay type: toxicity; details: PBMC versus CEM/ADR5000 cells, read-out: Ratio IC50; method in brief: as §3
# [9] = Selectivity index, ratio of IC50 for human PBMC to IC50 for human A549 cells; assay type: toxicity; details: PBMC versus A549 cells, read-out: Ratio IC50; method in brief: as §3
# Jurkat [10] = experiment: Cell cycle arrest in human Jurkat cells assessed as accumulation at sub-G1 phase after 24 hrs by propidium iodide staining based FACS analysis; assay type: functional; method in brief: as §1
# ADR5000 cell line [11] = experiment: Cell cycle arrest in human CEM/ADR5000 cells assessed as accumulation at sub-G1 phase after 24 hrs by propidium iodide staining based FACS analysis; assay type: functional; method in brief: as §1
# MIA PaCa-2 [12] = experiment: Cytotoxicity against human MIAPaCa2 cells assessed as reduction in cell viability after 24 hrs by MTT assay; assay type: functional, cell-based; details: MIA PaCa-2, 24 h; method in brief: as §4
# CCRF-CEM [13] = experiment: Cytotoxicity against human CCRF-CEM cells assessed as reduction in cell viability after 24 hrs by MTT assay; assay type: functional, cell-based; method in brief: as §4
# MIA PaCa-2 [14] = experiment: Cell cycle arrest in human MIAPaCa2 cells assessed as accumulation at S phase at 1 nM after 24 hrs by propidium iodide staining based FACS analysis; assay type: functional; method in brief: as §1
# [15] = Selectivity index, ratio of IC50 for human PBMC to IC50 for human Jurkat cells; assay type: toxicity; details: PBMC versus Jurkat cells, read-out: Ratio IC50; method in brief: as §3
# [16] = target: T2, Vascular endothelial growth factor receptor 2; experiment: Inhibition of recombinant human N-terminal GST-tagged VEGFR2 (D807 to V1356 residues) expressed in sf9 cells assessed as equivalents of test compound required to show 50% inhibition using Poly(Glu,Tyr) 4:1 as substrate after 60 mins in presence of [gamma33P]-ATP by scintillation counting method; method in brief: as §2
# PBMC = experiment: Cytotoxicity against human PBMC assessed as reduction in cell viability after 24 hrs by MTT assay; assay type: cell-based; method in brief: as §4
# [17] = target: T4, Vascular endothelial growth factor receptor 1 (Homo sapiens, UniProt P17948); experiment: Inhibition of recombinant human N-terminal GST-tagged VEGFR1 (K784 to I1338 residues) expressed in sf9 cells using Poly(Glu,Tyr) 4:1 as substrate after 60 mins in presence of [gamma33P]-ATP by scintillation counting method; method in brief: as §2
# [18] = target: T5, Tyrosine-protein kinase ABL2 (Homo sapiens, UniProt P42684); experiment: Inhibition of recombinant human N-terminal GST/His6-tagged ABL2 (M1 to P650 residues) expressed in sf9 cells assessed as equivalents of test compound required to show 50% inhibition using Poly(Glu,Tyr) 4:1 as substrate after 60 mins in presence of [gamma33P]-ATP by scintillation counting method; method in brief: as §2
# [19] = target: T3, Vascular endothelial growth factor receptor 3; experiment: Inhibition of recombinant human N-terminal GST/His6-tagged VEGFR3 (N799 to R1298 residues) expressed in sf9 cells assessed as equivalents of test compound required to show 50% inhibition using Poly(Glu,Tyr) 4:1 as substrate after 60 mins in presence of [gamma33P]-ATP by scintillation counting method; method in brief: as §2
# ADR5000 cell line [20] = experiment: Cytotoxicity against human CEM/ADR5000 cells assessed as reduction in cell viability after 24 hrs by MTT assay; assay type: functional, cell-based; details: ADR5000, 24 h; method in brief: as §4
# [21] = target: T1, Mast/stem cell growth factor receptor Kit; experiment: Inhibition of recombinant human N-terminal GST/His6-tagged c-KIT (T544 to V976 residues) expressed in sf9 cells using Poly(Glu,Tyr) 4:1 as substrate after 60 mins in presence of [gamma33P]-ATP by scintillation counting method; method in brief: as §2
# [22] = target: T5, Tyrosine-protein kinase ABL2; experiment: Inhibition of recombinant human N-terminal GST/His6-tagged ABL2 (M1 to P650 residues) expressed in sf9 cells using Poly(Glu,Tyr) 4:1 as substrate after 60 mins in presence of [gamma33P]-ATP by scintillation counting method; method in brief: as §2
# CCRF-CEM [23] = experiment: Cell cycle arrest in human CCRF-CEM cells assessed as accumulation at sub-G1 phase after 24 hrs by propidium iodide staining based FACS analysis; assay type: functional; method in brief: as §1
# [24] = target: T4, Vascular endothelial growth factor receptor 1; experiment: Inhibition of recombinant human N-terminal GST-tagged VEGFR1 (K784 to I1338 residues) expressed in sf9 cells assessed as equivalents of test compound required to show 50% inhibition using Poly(Glu,Tyr) 4:1 as substrate after 60 mins in presence of [gamma33P]-ATP by scintillation counting method; method in brief: as §2
# MIA PaCa-2 [25] = experiment: Cell cycle arrest in human MIAPaCa2 cells assessed as accumulation at sub-G1 phase after 24 hrs by propidium iodide staining based FACS analysis; assay type: functional; method in brief: as §1
# Jurkat [26] = experiment: Cytotoxicity against human Jurkat cells assessed as reduction in cell viability after 24 hrs by MTT assay; assay type: functional, cell-based; method in brief: as §4
# MIA PaCa-2 [27] = experiment: Cell cycle arrest in human MIAPaCa2 cells at 100 nM after 24 hrs by propidium iodide staining based FACS analysis; assay type: functional
# Method in brief: (§5)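 Cells (1 × 10^6) seeded in 12-well plates and held overnight, then exposed to increasing concentrations of test compound or 100 nM axitinib (VEGFR-2 inhibition control) for 24 h at 37 °C, 5% CO2. Fixed in cold 70% ethanol, stained with propidium iodide for 30 min, DNA content read by flow cytometry on 10,000 gated events; three independent experiments, means ± SD.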
# Jurkat [28] = experiment: Cell cycle arrest in human Jurkat cells at 100 nM after 24 hrs by propidium iodide staining based FACS analysis; assay type: functional; method in brief: as §5
# CCRF-CEM [29] = experiment: Cell cycle arrest in human CCRF-CEM cells at 100 nM after 24 hrs by propidium iodide staining based FACS analysis; assay type: functional; method in brief: as §5
# A549 [30] = experiment: Cell cycle arrest in human A549 cells at 100 nM after 24 hrs by propidium iodide staining based FACS analysis; assay type: functional; method in brief: as §5
# ADR5000 cell line [31] = experiment: Cell cycle arrest in human CEM/ADR5000 cells at 100 nM after 24 hrs by propidium iodide staining based FACS analysis; assay type: functional; method in brief: as §5
# MIA PaCa-2 [32] = experiment: Cell cycle arrest in human MIAPaCa2 cells at 1 to 1000 nM after 24 hrs by propidium iodide staining based FACS analysis; assay type: functional; method in brief: as §1
# [33] = Cytotoxicity against human PBMC assessed as cell viability at 80 uM after 24 hrs by MTT assay relative to control; assay type: cell-based; details: read-out: Activity; method in brief: as §4
# T4 sequence (P17948 whole entry, the tested form may be a part): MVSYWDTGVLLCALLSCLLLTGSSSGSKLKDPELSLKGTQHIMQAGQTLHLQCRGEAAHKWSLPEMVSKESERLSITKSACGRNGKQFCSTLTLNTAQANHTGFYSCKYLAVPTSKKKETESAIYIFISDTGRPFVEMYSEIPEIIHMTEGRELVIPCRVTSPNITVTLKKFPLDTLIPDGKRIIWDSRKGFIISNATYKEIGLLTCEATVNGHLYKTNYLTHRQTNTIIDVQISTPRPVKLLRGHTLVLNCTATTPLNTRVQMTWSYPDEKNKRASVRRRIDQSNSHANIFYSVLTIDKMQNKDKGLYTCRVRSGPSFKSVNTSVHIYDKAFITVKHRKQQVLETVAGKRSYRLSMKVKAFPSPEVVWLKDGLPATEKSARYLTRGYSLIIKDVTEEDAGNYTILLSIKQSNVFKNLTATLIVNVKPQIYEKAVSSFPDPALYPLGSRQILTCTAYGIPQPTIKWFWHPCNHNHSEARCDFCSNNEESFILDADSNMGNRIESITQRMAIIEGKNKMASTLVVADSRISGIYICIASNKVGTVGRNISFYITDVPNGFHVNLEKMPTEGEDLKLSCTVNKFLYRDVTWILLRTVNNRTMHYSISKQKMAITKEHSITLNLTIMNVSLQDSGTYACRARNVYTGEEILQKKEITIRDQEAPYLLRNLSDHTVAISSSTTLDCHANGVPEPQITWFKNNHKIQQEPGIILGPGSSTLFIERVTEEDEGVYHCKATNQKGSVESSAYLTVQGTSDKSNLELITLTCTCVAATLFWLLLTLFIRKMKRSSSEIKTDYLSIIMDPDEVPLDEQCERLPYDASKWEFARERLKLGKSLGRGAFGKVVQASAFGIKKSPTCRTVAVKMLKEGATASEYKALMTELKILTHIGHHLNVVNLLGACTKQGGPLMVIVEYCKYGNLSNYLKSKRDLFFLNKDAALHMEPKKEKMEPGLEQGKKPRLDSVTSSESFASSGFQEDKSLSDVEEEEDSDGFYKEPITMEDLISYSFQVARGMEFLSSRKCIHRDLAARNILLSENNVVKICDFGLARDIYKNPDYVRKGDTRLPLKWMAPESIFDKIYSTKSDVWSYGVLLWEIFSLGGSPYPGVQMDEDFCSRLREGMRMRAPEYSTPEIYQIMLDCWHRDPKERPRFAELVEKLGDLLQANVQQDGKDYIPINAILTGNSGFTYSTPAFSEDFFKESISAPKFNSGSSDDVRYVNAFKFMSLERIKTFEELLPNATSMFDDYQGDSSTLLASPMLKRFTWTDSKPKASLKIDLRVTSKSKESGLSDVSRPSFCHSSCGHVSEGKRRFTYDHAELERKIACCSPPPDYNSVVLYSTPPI
# T5 sequence (P42684 whole entry, the tested form may be a part): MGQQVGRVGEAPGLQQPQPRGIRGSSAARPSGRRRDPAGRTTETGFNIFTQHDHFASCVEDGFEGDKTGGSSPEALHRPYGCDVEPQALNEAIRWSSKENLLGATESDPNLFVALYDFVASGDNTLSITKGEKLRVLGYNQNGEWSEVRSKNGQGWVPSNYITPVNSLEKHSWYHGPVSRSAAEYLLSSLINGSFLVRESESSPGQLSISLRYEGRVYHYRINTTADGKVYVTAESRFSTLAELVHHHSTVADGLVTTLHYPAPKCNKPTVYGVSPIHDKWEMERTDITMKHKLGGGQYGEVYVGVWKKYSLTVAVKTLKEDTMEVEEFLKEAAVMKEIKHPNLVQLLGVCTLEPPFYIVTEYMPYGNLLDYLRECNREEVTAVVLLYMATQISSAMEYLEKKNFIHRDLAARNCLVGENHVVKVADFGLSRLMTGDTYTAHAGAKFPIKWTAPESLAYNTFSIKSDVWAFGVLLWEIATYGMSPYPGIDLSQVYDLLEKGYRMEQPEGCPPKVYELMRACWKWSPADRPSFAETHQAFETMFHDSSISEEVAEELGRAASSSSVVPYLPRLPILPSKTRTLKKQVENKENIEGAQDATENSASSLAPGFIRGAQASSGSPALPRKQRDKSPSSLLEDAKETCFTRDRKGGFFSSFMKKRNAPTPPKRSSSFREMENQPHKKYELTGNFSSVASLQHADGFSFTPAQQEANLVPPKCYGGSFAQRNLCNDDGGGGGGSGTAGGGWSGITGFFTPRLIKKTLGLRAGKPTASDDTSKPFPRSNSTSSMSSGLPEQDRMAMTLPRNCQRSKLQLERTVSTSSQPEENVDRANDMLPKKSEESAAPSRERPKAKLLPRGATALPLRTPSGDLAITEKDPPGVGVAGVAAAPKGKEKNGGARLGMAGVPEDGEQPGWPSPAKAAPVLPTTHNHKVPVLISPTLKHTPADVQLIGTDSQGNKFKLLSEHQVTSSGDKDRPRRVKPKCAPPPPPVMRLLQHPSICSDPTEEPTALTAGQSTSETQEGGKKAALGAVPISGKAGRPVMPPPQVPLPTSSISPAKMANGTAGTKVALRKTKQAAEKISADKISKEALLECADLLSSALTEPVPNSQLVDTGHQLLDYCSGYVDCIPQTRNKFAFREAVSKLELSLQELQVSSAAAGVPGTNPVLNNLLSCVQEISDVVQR
# T3 sequence (P35916 whole entry, the tested form may be a part): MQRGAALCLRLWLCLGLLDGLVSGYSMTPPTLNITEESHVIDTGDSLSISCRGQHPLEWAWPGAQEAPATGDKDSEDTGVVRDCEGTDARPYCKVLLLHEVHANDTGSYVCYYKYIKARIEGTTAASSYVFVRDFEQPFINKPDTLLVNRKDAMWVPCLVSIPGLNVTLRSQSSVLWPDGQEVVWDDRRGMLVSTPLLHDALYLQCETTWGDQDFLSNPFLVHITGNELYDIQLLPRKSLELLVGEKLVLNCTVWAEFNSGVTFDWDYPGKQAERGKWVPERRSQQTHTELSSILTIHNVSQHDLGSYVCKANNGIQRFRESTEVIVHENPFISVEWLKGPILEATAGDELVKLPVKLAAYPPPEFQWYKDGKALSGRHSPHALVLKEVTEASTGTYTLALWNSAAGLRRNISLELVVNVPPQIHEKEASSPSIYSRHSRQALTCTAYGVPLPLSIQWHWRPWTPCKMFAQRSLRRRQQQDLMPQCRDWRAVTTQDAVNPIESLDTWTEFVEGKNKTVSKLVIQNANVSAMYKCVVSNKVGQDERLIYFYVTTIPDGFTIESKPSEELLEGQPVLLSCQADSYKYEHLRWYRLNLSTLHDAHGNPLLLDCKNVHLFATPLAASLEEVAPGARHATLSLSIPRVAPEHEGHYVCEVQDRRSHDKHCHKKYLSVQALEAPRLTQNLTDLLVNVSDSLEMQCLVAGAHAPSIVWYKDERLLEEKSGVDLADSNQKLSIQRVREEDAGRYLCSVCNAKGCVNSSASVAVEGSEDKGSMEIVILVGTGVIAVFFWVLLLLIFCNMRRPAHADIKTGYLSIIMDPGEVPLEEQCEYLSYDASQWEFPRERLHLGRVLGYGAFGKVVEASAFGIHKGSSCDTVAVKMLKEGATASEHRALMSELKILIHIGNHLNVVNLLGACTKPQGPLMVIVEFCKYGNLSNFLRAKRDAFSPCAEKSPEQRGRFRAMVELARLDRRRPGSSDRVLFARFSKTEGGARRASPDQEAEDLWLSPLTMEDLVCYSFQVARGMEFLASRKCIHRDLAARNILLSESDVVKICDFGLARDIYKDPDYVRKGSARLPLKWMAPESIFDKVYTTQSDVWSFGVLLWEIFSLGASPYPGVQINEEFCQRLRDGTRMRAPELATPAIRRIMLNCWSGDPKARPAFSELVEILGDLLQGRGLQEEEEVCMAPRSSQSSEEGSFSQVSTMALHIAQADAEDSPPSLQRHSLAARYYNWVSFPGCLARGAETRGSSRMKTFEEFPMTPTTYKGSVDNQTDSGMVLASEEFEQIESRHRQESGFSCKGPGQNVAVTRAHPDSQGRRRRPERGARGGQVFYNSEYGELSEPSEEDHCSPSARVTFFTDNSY
# T1 sequence (P10721 whole entry, the tested form may be a part): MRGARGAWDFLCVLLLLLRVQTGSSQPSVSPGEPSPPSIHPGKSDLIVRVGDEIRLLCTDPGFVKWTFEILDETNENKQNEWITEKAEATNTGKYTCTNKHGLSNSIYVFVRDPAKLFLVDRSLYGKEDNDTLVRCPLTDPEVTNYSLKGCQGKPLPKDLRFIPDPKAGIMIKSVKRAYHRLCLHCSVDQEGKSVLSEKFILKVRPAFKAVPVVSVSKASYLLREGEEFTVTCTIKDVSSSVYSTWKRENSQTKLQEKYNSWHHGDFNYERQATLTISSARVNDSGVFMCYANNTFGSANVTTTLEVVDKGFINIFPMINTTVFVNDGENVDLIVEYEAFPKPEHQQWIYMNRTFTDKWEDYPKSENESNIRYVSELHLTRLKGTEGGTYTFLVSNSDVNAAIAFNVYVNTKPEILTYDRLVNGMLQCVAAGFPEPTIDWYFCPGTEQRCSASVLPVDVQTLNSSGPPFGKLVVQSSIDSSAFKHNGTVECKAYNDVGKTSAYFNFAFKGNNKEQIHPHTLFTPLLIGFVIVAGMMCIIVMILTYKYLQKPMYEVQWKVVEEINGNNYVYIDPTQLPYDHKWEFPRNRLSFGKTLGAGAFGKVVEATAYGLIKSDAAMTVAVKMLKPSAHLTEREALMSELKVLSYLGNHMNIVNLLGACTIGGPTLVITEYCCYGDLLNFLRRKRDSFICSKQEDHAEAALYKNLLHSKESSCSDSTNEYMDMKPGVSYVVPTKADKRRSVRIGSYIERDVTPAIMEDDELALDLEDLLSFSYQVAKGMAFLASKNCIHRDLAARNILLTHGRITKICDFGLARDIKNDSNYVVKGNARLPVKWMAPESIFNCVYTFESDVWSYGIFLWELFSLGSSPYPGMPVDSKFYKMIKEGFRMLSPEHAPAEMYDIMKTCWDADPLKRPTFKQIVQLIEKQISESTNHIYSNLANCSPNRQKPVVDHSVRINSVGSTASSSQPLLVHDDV
SMILES,Activity [2],IC50 [4],IC50 (A549 [5]),IC50 [6],selectivity ratio [7],selectivity ratio [9],IC50 (MIA PaCa-2 [12]),IC50 (CCRF-CEM [13]),selectivity ratio [15],Activity [16],IC50 (PBMC),IC50 [17],Activity [18],IC50 (ADR5000 cell line [20]),IC50 [21],IC50 [22],Activity [24],IC50 (Jurkat [26]),other results
O=C(CCCC(=O)N1C[C@@H](CCl)c2c1cc(O)c1ccccc21)N1C[C@@H](CCl)c2c1cc(O)c1ccccc21,233 equiv,530 nM,2.7 nM,4200 nM,2220,741,14.1 nM,0.9 nM,1430,230 equiv,2000 nM,1270 nM,457 equiv,6.9 nM,3000 nM,685 nM,283 equiv,1.4 nM,Activity (A549 [1]): Dose-dependent effect; selectivity ratio [3]: 142; inhibition [4]: Dose-dependent effect; inhibition [6]: Dose-dependent effect; selectivity ratio [8]: 290; Activity (Jurkat [10]): Dose-dependent effect; Activity (ADR5000 cell line [11]): Dose-dependent effect; Activity (MIA PaCa-2 [14]): Active; inhibition [17]: Dose-dependent effect; Activity [19]: 894 equiv; inhibition [21]: Dose-dependent effect; inhibition [22]: Dose-dependent effect; Activity (CCRF-CEM [23]): Dose-dependent effect; Activity (MIA PaCa-2 [25]): Dose-dependent effect
CNC(=O)c1ccccc1Sc1ccc2c(/C=C/c3ccccn3)n[nH]c2c1,–,–,–,–,–,–,–,–,–,–,–,–,–,–,–,–,–,–,Activity (MIA PaCa-2 [27]): Active; Activity (Jurkat [28]): Active; Activity (CCRF-CEM [29]): Active; Activity (A549 [30]): Active; Activity (ADR5000 cell line [31]): Active
C[C@@H]1CN(C(=O)CCCC(=O)N2C[C@@H](C)c3c2cc(O)c2ccccc32)c2cc(O)c3ccccc3c21,643 equiv,330 nM,663 nM,> 10000 nM,> 439,> 120,> 10000 nM,182 nM,> 121,143 equiv,> 80000 nM,2100 nM,360 equiv,> 10000 nM,8300 nM,540 nM,511 equiv,660 nM,"Activity (MIA PaCa-2 [32]): inactive; viability at 24 h, 80 µM [33]: 80%"
